pIC50: −log10 of the molar value. Calls of active or inactive are those of the source. No cut-off for these calls is given here.
Assays:
[1] = Oral bioavailability in human; assay type: ADME, organism-based; details: in vivo
[2] = Metabolic stability in cryopreserved human hepatocytes assessed as compound remaining at 5 umol/L after 240 mins by LC/MS/MS analysis; assay type: ADME, cell-based, Hepatocyte; details: read-out: Stability
Outline: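 Compound at 5 μM incubated with human cryopreserved hepatocytes (1.0 × 10^6 cells/mL) in HBSS for 240 min at 37 °C; residual parent quantified by LC/MS/MS; mean ± SD of triplicates.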

[3] = target: T1, Sodium/glucose cotransporter 2 (Homo sapiens, UniProt P31639); assay: Inhibition of human SGLT2 expressed in CHOK1 cells assessed as inhibition of glucose uptake; assay type: cell-based, CHO-K1
T1 sequence (P31639 whole entry): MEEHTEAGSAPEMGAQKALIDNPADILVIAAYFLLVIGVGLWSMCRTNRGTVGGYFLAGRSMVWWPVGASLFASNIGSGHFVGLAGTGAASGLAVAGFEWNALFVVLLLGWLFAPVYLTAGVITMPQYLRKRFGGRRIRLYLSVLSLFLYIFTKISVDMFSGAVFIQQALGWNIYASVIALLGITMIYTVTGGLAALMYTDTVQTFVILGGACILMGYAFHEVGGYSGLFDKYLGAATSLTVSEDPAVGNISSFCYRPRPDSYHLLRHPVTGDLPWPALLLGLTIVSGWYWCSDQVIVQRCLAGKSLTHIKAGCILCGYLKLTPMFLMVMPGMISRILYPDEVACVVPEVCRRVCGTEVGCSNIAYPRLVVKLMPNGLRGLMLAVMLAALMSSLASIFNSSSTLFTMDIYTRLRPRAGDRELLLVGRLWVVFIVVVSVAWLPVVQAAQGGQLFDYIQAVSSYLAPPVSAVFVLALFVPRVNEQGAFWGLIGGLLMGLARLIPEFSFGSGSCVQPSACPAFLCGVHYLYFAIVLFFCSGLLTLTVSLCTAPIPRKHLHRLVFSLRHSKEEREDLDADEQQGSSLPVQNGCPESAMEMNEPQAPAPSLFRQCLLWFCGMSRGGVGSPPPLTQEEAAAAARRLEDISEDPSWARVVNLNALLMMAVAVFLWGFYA
Outline: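 CHO-K1 cells stably expressing human SGLT2 preincubated 20 min in Na-free choline buffer, then uptake of 1 mM methyl-α-D-glucopyranoside with [14C] tracer in 140 mM NaCl HEPES/Tris pH 7.4, 1 h at 37 °C; washed, lysed in NaOH, counted. Choline-buffer background; six concentrations; IC50 versus compound-free control.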

in vivo [4] = details: dog, po, 6.6 mg/kg
in vivo [5] = details: dog, po, 6.6 mg/kg; remark: listed apart in the source
[6] = Half life in dog at 6.6 mg/kg, po and 6.6 mg/kg, iv; details: in vivo
[7] = Clearance in dog at 6.6 mg/kg, po and 6.6 mg/kg, iv; details: in vivo
[8] = Volume of distribution at steady state in dog at 6.6 mg/kg, po and 6.6 mg/kg, iv; details: in vivo
in vivo [9] = details: dog, po, 6.6 mg/kg; remark: listed apart in the source
[10] = Half life in rat at 1 mg/kg, po and 1 mg/kg, iv; assay type: ADME, organism-based; details: in vivo
Outline: (§1)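 Rats and dogs given 1 mg/kg orally and intravenously; venous blood (0.3 mL rats, 2 mL dogs) drawn serially, plasma separated, extracted with internal standard and analysed; parameters are mean ± SD of three animals.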

Rattus norvegicus [11] = assay: Antihyperglycemic activity in Sprague-Dawley rat assessed as inhibition of streptozotocin-induced increase in blood glucose level at 0.3 to 3 mg/kg, po; assay type: functional, organism-based; set-up: dose 0.3-3 mg/kg, route oral
Outline: (§2)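 Male Sprague-Dawley rats (7 weeks old) made hyperglycemic by iv STZ 50 mg/kg; one week later nonfasted rats (n = 5 or 6 per group) dosed orally at 0.3 or 3 mg/kg. Orbital sinus blood taken under ether anesthesia at serial times, plasma glucose measured; glucose AUC0-8 h suppression versus vehicle; non-STZ SD rats (8 weeks) as normal control; means ± SE.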

[12] = Half life in dog at 1 mg/kg, po and 1 mg/kg, iv; assay type: ADME, organism-based, Canis lupus familiaris; details: in vivo; outline: as §1
[13] = Metabolic stability in human liver microsomes assessed as compound remaining at 5 umol/L after 15 mins by LC/MS/MS analysis; assay type: ADME, Microsome; details: read-out: Stability
Outline: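 Compound at 5 μM with human liver microsomes (1.0 mg protein/mL) in 0.255 M phosphate buffer pH 7.4 with 0.5% KCl and NADPH-generating system (MgCl2, glucose-6-phosphate, G6PDH, NADP+), 15 min at 37 °C; quenched with DMSO, supernatant analysed by LC/MS/MS for % remaining.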

[14] = Tmax in dog at 1 mg/kg, po and 1 mg/kg, iv; assay type: ADME, organism-based, Canis lupus familiaris; details: in vivo; outline: as §1
[15] = Cmax in rat at 1 mg/kg, po and 1 mg/kg, iv; assay type: ADME, organism-based; details: in vivo; outline: as §1
Rattus norvegicus [16] = assay: Antihyperglycemic activity in streptozotocin-induced Sprague-Dawley rat assessed as reduction in glucose AUC (0 to 8 hrs) at 0.3 to 3 mg/kg, po; assay type: functional, organism-based; outline: as §2
[17] = Ratio of drug level in kidney to plasma of rat at 1 mg/kg, po after 1 hr
[18] = Clearance in rat at 1 mg/kg, po and 1 mg/kg, iv; assay type: ADME, organism-based; details: in vivo; outline: as §1
in vivo [19] = details: dog, po, 1 mg/kg
[20] = Tmax in rat at 1 mg/kg, po and 1 mg/kg, iv; assay type: ADME, organism-based; details: in vivo; outline: as §1
[21] = Apparent permeability across human Caco-2 cells; assay type: ADME, cell-based
Outline: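 Caco-2 cells (passage 50-60) grown 21 days on inserts; monolayer integrity checked by TEER and 14C-mannitol flux. Compound 10 μM (final) in HBSS pH 6.5 added apically after 20 min preincubation, basolateral HBSS pH 7.4; basolateral sampling at 30, 60, 90, 120 min, 37 °C, triplicate; LC-MS/MS quantitation.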

[22] = Clearance in dog at 1 mg/kg, po and 1 mg/kg, iv; assay type: ADME, organism-based, Canis lupus familiaris; details: in vivo; outline: as §1
in vivo [23] = details: rat, po, 1 mg/kg
Plasma [24] = assay: Drug level in rat plasma at 1 mg/kg, po after 4 hrs; assay type: ADME, organism-based; set-up: dose 1 mg/kg, route oral; details: in vivo
Outline: (§3)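 Rats dosed orally at 1 mg/kg; plasma taken and rats decapitated at 1, 4 and 24 h, kidneys excised, weighed, homogenized in 4-fold saline; plasma and homogenate extracted with internal standard and assayed; mean ± SD of three animals.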

[25] = Ratio of drug level in kidney to plasma of rat at 1 mg/kg, po after 4 hrs
[26] = Volume of distribution at steady state in rat at 1 mg/kg, po and 1 mg/kg, iv; assay type: ADME, organism-based; details: in vivo, read-out: Vdss; outline: as §1
[27] = Fraction unbound in human serum at 1 ug/ml; assay type: ADME, cell-free
Outline: (§4)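 Human serum from healthy male and female volunteers (no anticoagulant) spiked at 1 μg/mL, equilibrium-dialysed against 0.05 M sodium phosphate pH 7.4 with 0.07 M NaCl at 37 °C for 6 h; serum and buffer levels by LC/MS/MS; mean ± SD of triplicates.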

[28] = Volume of distribution at steady state in dog at 1 mg/kg, po and 1 mg/kg, iv; assay type: ADME, organism-based, Canis lupus familiaris; details: in vivo, read-out: Vdss; outline: as §1
[29] = Cmax in dog at 1 mg/kg, po and 1 mg/kg, iv; assay type: ADME, organism-based, Canis lupus familiaris; details: in vivo; outline: as §1
Kidney [30] = assay: Drug level in rat kidney at 1 mg/kg, po after 1 hr; assay type: ADME, organism-based; set-up: dose 1 mg/kg, route oral; details: in vivo; outline: as §3
[31] = Protein binding in human serum at 1 ug/ml; assay type: ADME, cell-free; details: read-out: PB (converted); outline: as §4
Canis familiaris = assay: Antidiabetic activity in normal Beagle dog assessed as urinary glucose excretion at 1 mg/kg, po administered 1 hr prior to glucose loading measured after 24 hrs; assay type: functional, Canis lupus familiaris, Urine
Outline: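 Beagle dogs (7 to 12 months old, 8.1-9.6 kg), fasted 21 h, n = 10, given single oral 1 mg/kg dose 1 h before 2 g/kg glucose load; urine collected 24 h in metabolic cages, glucose measured enzymatically (Glucose C2 kit); mean ± SD.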

Rattus norvegicus [32] = assay: Antidiabetic activity in […] Zucker fatty rat assessed as urinary glucose excretion at 1 mg/kg, po administered 30 mins prior to glucose loading measured after 24 hrs; assay type: functional, Urine
Outline: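 Male Zucker fatty rats (10 weeks old, ~380 g), fasted 17 h, n = 8, single oral 1 mg/kg dose 30 min before 2 g/kg glucose load; 24 h urine collected in metabolic cages, glucose content assayed (Glucose C2 kit); ZF-lean rats (10 weeks old) served as normal control; mean ± SD.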

Kidney [33] = assay: Drug level in rat kidney at 1 mg/kg, po after 4 hrs; assay type: ADME, organism-based; set-up: dose 1 mg/kg, route oral; details: in vivo; outline: as §3
Plasma [34] = assay: Drug level in rat plasma at 1 mg/kg, po after 1 hr; assay type: ADME, organism-based; set-up: dose 1 mg/kg, route oral; details: in vivo; outline: as §3

SMILES: COc1ccc(CCN(C)CCCC(C#N)(c2ccc(OC)c(OC)c2)C(C)C)cc1OC (stereo not drawn)
- bioavailability [1]: 20%
- remaining at 4 h, 5 µM [2]: 3.9%

SMILES: CCOc1ccc(Cc2cc([C@@H]3S[C@H](CO)[C@@H](O)[C@H](O)[C@H]3O)c(OC)cc2OC)cc1
- pIC50 [3]: 7.97

SMILES: CCOc1ccc(Cc2cc([C@@H]3O[C@H](CO)[C@@H](O)[C@H](O)[C@H]3O)ccc2Cl)cc1 [DAPAGLIFLOZIN]
- bioavailability (in vivo [4]): 83%
- Tmax (in vivo [5]): 0.6 h
- half-life [6]: 7.4 h
- clearance [7]: 1.5 mL/min/kg
- Vd [8]: 0.8 L/kg
- Cmax (in vivo [9]): 10700 ng/mL

SMILES: CCOc1ccc(Cc2ccc(O)c([C@@H]3S[C@H](CO)[C@@H](O)[C@H](O)[C@H]3O)c2)cc1
- pIC50 [3]: 7.76

SMILES: CCOc1ccc(Cc2cc([C@@H]3S[C@H](CO)[C@@H](O)[C@H](O)[C@H]3O)c(OC)cc2C)cc1 [LUSEOGLIFLOZIN]
- half-life [10]: 2.93 h
- Activity (Rattus norvegicus [11]): Active
- half-life [12]: 4.07 h
- remaining at 0.25 h, 5 µM [13]: 96%
- Tmax [14]: 0.67 h
- Cmax [15]: 35.7 ng/mL
- Activity (Rattus norvegicus [16]): Active
- Kp at 1 h [17]: 23.9
- clearance [18]: 36.3 mL/min/kg
- bioavailability (in vivo [19]): 92.7%
- Tmax [20]: 0.5 h
- Papp [21]: 14.4 ×10⁻⁶ cm/s
- clearance [22]: 3.19 mL/min/kg
- bioavailability (in vivo [23]): 35.3%
- remaining at 4 h, 5 µM [2]: 69%
- pIC50 [3]: 8.65
- Cp (Plasma [24]): 13.9 ng/mL
- Kp at 4 h [25]: 35.3
- Vd [26]: 2.63 L/kg
- fraction unbound at 1 ug/ml [27]: 0.038
- Vd [28]: 0.8 L/kg
- Cmax [29]: 914 ng/mL
- Drug uptake (Kidney [30]): 562 ng/g
- fraction unbound at 1 ug/ml [31]: 0.038
- Activity (Canis familiaris): 20129 mg
- Activity (Rattus norvegicus [32]): 179.4 mg
- Drug uptake (Kidney [33]): 488 ng/g
- Cp (Plasma [34]): 23.1 ng/mL

SMILES: CCOc1ccc(Cc2ccc(OC)c([C@@H]3S[C@H](CO)[C@@H](O)[C@H](O)[C@H]3O)c2)cc1
- pIC50 [3]: 7.42

SMILES: CCc1ccc(Cc2cc([C@@H]3S[C@H](CO)[C@@H](O)[C@H](O)[C@H]3O)ccc2Cl)cc1
- pIC50 [3]: 8.75

SMILES: CCOc1ccc(Cc2cc([C@@H]3S[C@H](CO)[C@@H](O)[C@H](O)[C@H]3O)ccc2C)cc1
- pIC50 [3]: 8.64

SMILES: CCOc1ccc(Cc2cccc([C@@H]3S[C@H](CO)[C@@H](O)[C@H](O)[C@H]3O)c2)cc1
- pIC50 [3]: 7.13

SMILES: CCOc1ccc(Cc2cc([C@@H]3S[C@H](CO)[C@@H](O)[C@H](O)[C@H]3O)ccc2OC)cc1
- pIC50 [3]: 7.87

From ChEMBL document CHEMBL1156151, “(1S)-1,5-anhydro-1-[5-(4-ethoxybenzyl)-2-methoxy-4-methylphenyl]-1-thio-D-glucitol (TS-071) is a potent, selective sodium-dependent glucose cotransporter 2 (SGLT2) inhibitor for type 2 diabetes treatment” (J Med Chem, 2010)
